# Only some compounds are listed: those with a hit (about 3.3% of all), similar ones and a draw of the others.
# PRMT1 inh = blocks human protein arginine methyltransferase 1; inhibition, % at 2.79 µM; AID 652257; recombinant PRMT1, activity-based probe fluorescence polarization; 1.3% of 370,000 active;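 active = inhibition above about 21% made by adding two undisclosed values, limit read from the data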
# SIAE primary = inhibitors of human sialic acid acetylesterase SIAE; 0.69% of 370,000 active; inhibition, % at 9.66 µM; SIAE FP-Rh probe binding, fluorescence polarization;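 active = inhibition above a cutoff: mean of compounds within the control limits plus 3 SD of those, cut at about 17% in these data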
# rCAG binder = molecules binding r(CAG) RNA repeats | AID 651821 | inhibition, % at 3 µM | r(CAG) RNA repeat, TO-PRO-1 dye displacement fluorescence | 1.3% of 370,000 active;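 active = inhibition above the plate cutoff, the mean of all test compounds on that plate plus 3 SD, cut at about 35% in these data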;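 also: higher means more dye released from RNA so lower well fluorescence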
# ABHD4 inh = inhibits mouse alpha/beta hydrolase domain 4 | 0.54% of 370,000 active | AID 720543 | purified mABHD4, FP-Rh probe fluorescence polarization | Q8VD66 | inhibition, % at 8.92 µM;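 active = inhibition exceeding the mean over every tested compound plus 3 SD, cut at about 30% in these data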
# Target sequence (Q8VD66 whole entry, looked up, the tested form may be a part): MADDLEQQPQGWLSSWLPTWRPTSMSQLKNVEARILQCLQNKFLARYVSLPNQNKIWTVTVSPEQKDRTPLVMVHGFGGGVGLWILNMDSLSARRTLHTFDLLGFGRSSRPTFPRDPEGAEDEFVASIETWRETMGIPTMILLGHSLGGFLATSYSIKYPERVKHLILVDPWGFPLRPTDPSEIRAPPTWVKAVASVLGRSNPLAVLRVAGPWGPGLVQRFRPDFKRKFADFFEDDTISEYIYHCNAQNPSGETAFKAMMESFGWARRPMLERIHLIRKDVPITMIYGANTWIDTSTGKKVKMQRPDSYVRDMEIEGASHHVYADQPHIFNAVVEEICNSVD
#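 Assay system: Wild-type mouse ABHD4 protein | Medium: HEPES pH 7.0 buffer, 150 mM NaCl, 0.01% Pluronic F-127 | Incubation: Enzyme–compound pre-incubation 45 min, then probe 60 min, both 25 °C | Technique: Fluorescence polarization with parallel and perpendicular emission, 525/598 nm | Evaluation: % inhibition of FP-Rh probe binding versus controls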
# TCR-CD3 inh = human TCR-CD3 binding inhibition; inhibition, % at 9.4 µM; 0.37% of 360,000 active; AID 651800; TAMRA-labeled TCR probe fluorescence, biochemical;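 also: recombinant mutant TCR 2C K166C tagged with TAMRA read by polarization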
# BSA probe FL = BSA probe counter-screen for TCR-CD3 inhibitors; inhibition, % at 9.4 µM; TAMRA-labeled BSA probe fluorescence counterscreen; AID 652035; shares compounds with TCR-CD3 inh; 10% of 1,200 active; in the data active = inhibition above about 23%
# TCR-CD3 inh conf = TCR-CD3 interaction inhibition, confirmation. inhibition, % at 9.4 µM. 48% of 1,200 active. shares compounds with TCR-CD3 inh. TAMRA-labeled TCR probe fluorescence binding assay
# Hits are given with their value; i = inactive; nt = no result given. Rule as the data show it, unless noted: active = inhibition above about 19%; inactive = the rest.
SMILES,PRMT1 inh,SIAE primary,rCAG binder,ABHD4 inh,TCR-CD3 inh,BSA probe FL,TCR-CD3 inh conf
O=C(Nc1ccc(Cl)cc1)Nc1ccc(Cl)c(Cl)c1,i,i,i,i,22,i,19
COc1ccc(NC(=O)CSCC(=O)Nc2sccc2C#N)cc1,i,i,i,i,21,i,i
Cc1cc(Br)cc(/C=N/NC(=O)c2ccc3c(c2)OCO3)c1O,i,i,i,i,29,i,34
Clc1ccc(-c2nnnn2-c2ccc(Cl)cc2)cc1,i,i,i,i,i,nt,nt
Cc1ccc(NC(=O)[C@@H]2CCCN2S(=O)(=O)c2cccc3cccnc23)c(C)c1,i,i,nt,i,nt,nt,nt
COC(=O)[C@]12C[C@H](CC(=O)N3CCN(C(=O)C4CC4)CC3)C(=O)N(Cc3cccc4ccccc34)C1=C[C@H](C1CCCC1)O[C@@H]2C,i,i,i,i,nt,nt,nt
COCCCn1c(=S)[nH]c2ccc(N3CCOCC3)cc2c1=O,i,i,i,i,i,nt,nt
O=C(NNC(=O)c1ccccc1F)c1cccc(-n2cccc2)c1,i,i,i,i,22,i,26
CC(=O)c1cc(-c2cc(C(=O)O)cc([N+](=O)[O-])c2)c(=O)n2c1CCC2,i,i,i,i,nt,nt,nt
COc1ccc(-c2cnnn2-c2ccc(NC(=O)c3ccc(S(=O)(=O)N4CCCCC4)cc3)cc2)cc1,i,i,i,i,24,29,39
C[C@@H]1Cn2cnc(C(=O)N3CCN(C(=O)OC(C)(C)C)CC3)c2C(=O)N1,i,i,i,i,20,i,i
CCn1c2ccccc2c2cc(NC(=O)c3coc(=O)c(Br)c3)ccc21,i,i,i,i,i,nt,nt
Cc1ccn2cc(-c3ccc(O)c(O)c3)nc2c1,i,i,i,i,34,i,26
C/C(=N\NC(=O)c1nnn(-c2nonc2N)c1CN(C)c1ccccc1)c1ccccc1O,i,i,i,i,41,i,29
Cc1cccc(OCC(=O)NN2C(=O)C3C4C=CC(O4)C3C2=O)c1 (stereo unspecified),i,i,i,i,i,nt,nt
Cc1ccc(C(=O)N2CCN(c3cccc(C)c3C)CC2)o1,i,i,i,i,33,i,i
O=C(OCCCOC(=O)c1ccc(Br)o1)c1ccc(Br)o1,i,i,i,i,i,nt,nt
CCCCCN1CCCCC(NC(=O)C(C)(C)C)C1=O (stereo unspecified),i,i,i,i,nt,nt,nt
COC(=O)[C@]12C[C@H](CC(=O)NCCc3ccccc3OC)C(=O)N(Cc3cccc4ccccc34)C1=C[C@H](C1CCCC1)O[C@@H]2C,i,i,i,i,nt,nt,nt
O=C(N/N=C/c1c(Cl)nc2ccccn2c1=O)c1cccnc1,i,i,i,i,29,i,i
COc1cccc(NC(=O)Nc2c(-c3ccc(F)cc3)nc3ncccn23)c1,i,i,i,i,nt,nt,nt
Cn1nnc(NC(=S)NC(=O)/C=C/c2ccco2)n1,i,i,i,i,19,i,i
O=C(OC12CCCN(C1)/C(=C/c1ccc(Cl)cc1)C2)c1ccc(Cl)cc1 (stereo unspecified),i,i,i,i,nt,nt,nt
C#CCN1C(=O)[C@@](O)(c2cccn2C)c2cc(F)ccc21,i,i,i,i,nt,nt,nt
Cc1ccc(NC(=O)C(OC(=O)c2ccc(NC(N)=O)cc2)c2ccccc2)cc1Cl (stereo unspecified),i,i,i,i,46,i,32
CC1=NN(C(=O)c2ccccc2Br)C(O)(c2ccc(Cl)cc2)C1 (stereo unspecified),i,i,i,i,28,i,i
O=C(NNC(=S)NC(=O)c1cccnc1)c1ccc(F)cc1,i,i,i,i,23,i,28
CNC(=S)NNC(=O)c1cccn(Cc2cccc(C(F)(F)F)c2)c1=O,i,i,i,i,26,i,25
CSc1nc(N)c(C#N)c(-c2ccc(Cl)cc2)c1C#N,i,i,i,i,i,nt,nt

# Source: PubChem
